Experimental data published in ChEMBL document CHEMBL4673223, “Synthesis, Biological, and Structural Explorations of New Zwitterionic Derivatives of 14- O-Methyloxymorphone, as Potent μ/δ Opioid Agonists and Peripherally Selective Antinociceptives” (J Med Chem, 2019).
Activity calls are given as the source filed them. The rule behind the calls is not given here.

How the values were obtained:
[1] = biological target: Delta-type opioid receptor (Homo sapiens) (UniProt P41143); assay: Displacement of [3H]diprenorphine from human DOR expressed in CHO cell membranes incubated for 60 mins liquid scintillation counting assay; conditions: Cell membrane, filed as agonist
Method in brief: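 Membranes from CHO cells expressing human DOR (15–20 μg) in 50 mM Tris-HCl, pH 7.4, were incubated with 0.2 nM [3H]diprenorphine and varied test concentrations for 60 min at 25 °C. Nonspecific binding was set with 1–10 μM unlabeled diprenorphine. Samples were GF/C filtered and scintillation counted.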

Rattus norvegicus = organism: Rattus norvegicus; assay: Selectivity index, ratio of Ki for displacement of [3H][Ile5,6]deltorphin II from delta opioid receptor in rat brain membranes to Ki for displacement of [3H]DAMGO from mu opioid receptor in rat brain membranes; type: cell membranes
Method in brief: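 Rat brain membranes (cerebella removed; 0.3–0.5 mg protein) in 50 mM Tris-HCl, pH 7.4, were incubated 45 min at 35 °C with 1 nM [3H]DAMGO (MOR) or 0.5 nM [3H][Ile5,6]deltorphin II (DOR) plus varied test concentrations. Nonspecific binding was set with 10 μM naloxone. Samples were GF/C filtered, washed and scintillation counted. Ki was obtained by Cheng–Prusoff; duplicates, 3–4 experiments.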

[2] = Selectivity index, ratio of Ki for displacement of [3H]U69,593 from kappa opioid receptor in guinea-pig brain membranes to Ki for displacement of [3H]DAMGO from mu opioid receptor in rat brain membranes; type: cell membranes
Method in brief: (§1)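 Guinea-pig brain membranes (0.3–0.5 mg protein) in 50 mM Tris-HCl, pH 7.4, were incubated with 1 nM [3H]U69,593 for 30 min at 30 °C, with 10 μM naloxone defining nonspecific binding. MOR was measured on rat brain membranes with 1 nM [3H]DAMGO for 45 min at 35 °C. Samples were filtered and scintillation counted, and Ki was obtained by Cheng–Prusoff; duplicates, 3–4 experiments.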

[3] = biological target: Mu-type opioid receptor (Homo sapiens) (UniProt P35372); assay: Agonist activity at human MOR expressed in CHO cell membranes incubated for 60 mins scintillation counting assay relative to DAMGO; conditions: Cell membrane
Method in brief: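 CHO-hMOR or CHO-hKOR membranes (5–10 μg) were incubated 60 min at 25 °C in HEPES/MgCl2/NaCl buffer, pH 7.4, with 0.05 nM [35S]GTPγS, 10 μM GDP and varied test concentrations. Nonspecific binding was set with 10 μM GTPγS. Samples were filtered and scintillation counted. % stimulation was taken from concentration–response curves relative to the full agonist (DAMGO for MOR, U69,593 for KOR). Duplicates, 3–4 experiments.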

Mus musculus [4] = assay: Antinociceptive activity in sc dosed CD1 mouse assessed as inhibition of the writhing response after 30 mins post dose by acetic acid-induced writhing assay; type: functional; conditions: 0.5 h
Mus musculus [5] = assay: Antinociceptive activity in CD1 mouse assessed as inhibition of the writhing response at 50 ug/kg, sc and co-administered with 1 mg/kg naloxone methiodide and measured after 30 mins post dose by acetic acid-induced writhing assay; type: functional, organism-based; conditions: dose 50.0 µg/kg
Method in brief: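 Male CD1 mice (30–35 g) received the agonist sc in saline (10 μL/g) together with sc naloxone methiodide 1 mg/kg. At 25 min, 0.6% acetic acid was given ip, and writhes were counted over a 10 min observation period (30 min post-dose). Results were expressed as mean writhes versus saline control and agonist-alone groups; n = 6–7 mice per group; ANOVA with Tukey post hoc.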

[6] = biological target: Kappa-type opioid receptor (Cavia porcellus, UniProt P41144); assay: Displacement of [3H]U69,593 from kappa opioid receptor in guinea-pig brain membranes incubated for 30 mins by liquid scintillation counting method; type: cell membranes, Membrane; method in brief: as §1
Kappa-type opioid receptor, sequence (P41144 whole entry): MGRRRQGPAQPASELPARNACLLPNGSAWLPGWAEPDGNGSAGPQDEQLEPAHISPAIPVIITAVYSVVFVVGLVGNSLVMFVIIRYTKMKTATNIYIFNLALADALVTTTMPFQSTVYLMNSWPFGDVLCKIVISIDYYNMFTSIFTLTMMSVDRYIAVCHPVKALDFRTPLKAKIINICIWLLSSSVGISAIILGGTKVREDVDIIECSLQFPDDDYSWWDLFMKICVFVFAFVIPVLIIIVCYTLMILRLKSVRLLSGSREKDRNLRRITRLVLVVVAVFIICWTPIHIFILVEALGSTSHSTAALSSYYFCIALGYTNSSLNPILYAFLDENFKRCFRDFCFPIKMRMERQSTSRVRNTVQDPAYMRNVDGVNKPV

Delta-type opioid receptor (Homo sapiens), sequence (P41143 whole entry): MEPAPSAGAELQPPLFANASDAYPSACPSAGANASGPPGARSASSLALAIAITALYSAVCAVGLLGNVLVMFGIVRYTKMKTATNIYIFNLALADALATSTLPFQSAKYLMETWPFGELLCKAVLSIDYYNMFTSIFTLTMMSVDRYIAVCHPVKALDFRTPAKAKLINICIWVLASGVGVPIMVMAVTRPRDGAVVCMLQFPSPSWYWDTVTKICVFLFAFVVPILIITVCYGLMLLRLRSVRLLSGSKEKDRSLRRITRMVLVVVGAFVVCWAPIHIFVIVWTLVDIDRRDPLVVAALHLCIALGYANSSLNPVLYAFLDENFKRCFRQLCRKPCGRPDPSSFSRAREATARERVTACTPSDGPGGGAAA
Mu-type opioid receptor (Homo sapiens), sequence (P35372 whole entry): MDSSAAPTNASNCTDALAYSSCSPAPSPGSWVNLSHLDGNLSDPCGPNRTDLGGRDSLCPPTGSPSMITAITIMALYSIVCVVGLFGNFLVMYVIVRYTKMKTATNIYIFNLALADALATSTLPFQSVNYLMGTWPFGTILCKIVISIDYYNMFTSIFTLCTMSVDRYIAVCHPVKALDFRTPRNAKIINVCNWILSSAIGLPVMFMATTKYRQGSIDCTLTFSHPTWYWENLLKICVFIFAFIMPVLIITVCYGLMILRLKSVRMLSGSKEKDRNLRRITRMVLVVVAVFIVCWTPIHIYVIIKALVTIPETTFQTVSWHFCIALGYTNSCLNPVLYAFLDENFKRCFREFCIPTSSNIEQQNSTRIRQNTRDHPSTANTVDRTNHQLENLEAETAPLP

Row | Compound | Activity [1] | Ratio Ki (Rattus norvegicus) | Ratio Ki [2] | Activity ([3]; filed as partial agonist) | Activity ([3]; filed as agonist) | ED50 (Mus musculus [4]) | Activity (Mus musculus [5]) | Ki [6]
1 | CN1CC[C@]23c4c5ccc(O)c4O[C@H]2[C@H](NCC(=O)O)CC[C@@]3(OCCCc2ccccc2)[C@H]1C5 | Active |  |  |  |  |  |  | 
2 | CO[C@@]12CC[C@H](N[C@@H](CCC(N)=O)C(=O)O)[C@@H]3Oc4c(O)ccc5c4[C@@]31CCN(C)[C@@H]2C5 | Active | 1.6 | 108 |  |  |  |  | 
3 | CO[C@@]12CC[C@@H](N[C@H](C(=O)N[C@@H](Cc3ccc(O)cc3)C(=O)O)C(C)C)[C@@H]3Oc4c(O)ccc5c4[C@@]31CCN(C)[C@@H]2C5 | Active | 3.1 |  | 73% |  |  |  | 
4 | CO[C@@]12CCC(N[C@@H](CCC(=O)O)C(=O)O)[C@@H]3Oc4c(O)ccc5c4[C@@]31CCN(C)[C@@H]2C5 (single isomer, unassigned) | Active | 6.2 | 60 |  |  |  |  | 
5 | CO[C@@]12CC[C@H](N[C@H](C(=O)N[C@@H](Cc3ccc(O)cc3)C(=O)O)C(C)C)[C@@H]3Oc4c(O)ccc5c4[C@@]31CCN(C)[C@@H]2C5 | Active | 1.5 | 84 | 84% |  |  |  | 
6 | CO[C@@]12CC[C@H](NCC(=O)O)[C@@H]3Oc4c(O)ccc5c4[C@@]31CCN(C)[C@@H]2C5 | Active |  |  |  |  |  |  | 
7 | CO[C@@]12CC[C@H](NCCCC(=O)O)[C@@H]3Oc4c(O)ccc5c4[C@@]31CCN(C)[C@@H]2C5 | Active | 16 | 59 |  |  |  |  | 
8 | CO[C@@]12CC[C@@H](NCCC(=O)O)[C@@H]3Oc4c(O)ccc5c4[C@@]31CCN(C)[C@@H]2C5 | Active | 13 | 69 |  | 78% |  |  | 
9 | CO[C@@]12CC[C@@H](N[C@@H](CCC(=O)O)C(=O)O)[C@@H]3Oc4c(O)ccc5c4[C@@]31CCN(C)[C@@H]2C5 | Active | 0.7 | 108 |  |  |  |  | 
10 | CO[C@@]12CC[C@H](N[C@H](Cc3ccccc3)C(=O)O)[C@@H]3Oc4c(O)ccc5c4[C@@]31CCN(C)[C@@H]2C5 | Active | 6 | 125 |  |  | 0.0181 mg/kg |  | 
11 | CO[C@@]12CC[C@H](NCCC(=O)O)[C@@H]3Oc4c(O)ccc5c4[C@@]31CCN(C)[C@@H]2C5 | Active | 46 | 140 |  |  |  |  | 
12 | CO[C@@]12CC[C@H](N[C@@H](CCCCN)C(=O)O)[C@@H]3Oc4c(O)ccc5c4[C@@]31CCN(C)[C@@H]2C5 | Active | 6.7 | 66 |  |  |  |  | 
13 | CO[C@@]12CC[C@@H](N[C@@H](CCC(N)=O)C(=O)O)[C@@H]3Oc4c(O)ccc5c4[C@@]31CCN(C)[C@@H]2C5 | Active | 2 | 117 |  |  |  |  | 
14 | CO[C@@]12CC[C@@H](N[C@@H](CCCCN)C(=O)O)[C@@H]3Oc4c(O)ccc5c4[C@@]31CCN(C)[C@@H]2C5 | Active | 6.3 | 64 |  |  |  | inactive | 
15 | CO[C@@]12CC[C@H](N[C@H](C(=O)O)C(C)C)[C@@H]3Oc4c(O)ccc5c4[C@@]31CCN(C)[C@@H]2C5 | Active | 1.2 | 103 |  |  |  |  | 
16 | CO[C@@]12CC[C@H](N[C@@H](Cc3c[nH]c4ccccc34)C(=O)O)[C@@H]3Oc4c(O)ccc5c4[C@@]31CCN(C)[C@@H]2C5 | Active | 2.8 | 70 |  |  |  |  | 
17 | CO[C@@]12CC[C@H](N[C@@H](CC(N)=O)C(=O)O)[C@@H]3Oc4c(O)ccc5c4[C@@]31CCN(C)[C@@H]2C5 | Active | 2.9 | 63 |  |  | 0.0152 mg/kg |  | 
18 | CO[C@@]12CC[C@@H](N[C@H](Cc3ccccc3)C(=O)O)[C@@H]3Oc4c(O)ccc5c4[C@@]31CCN(C)[C@@H]2C5 | Active | 0.9 | 109 |  | 78% |  |  | 
19 | CO[C@@]12CC[C@@H](N[C@@H](CC(=O)O)C(=O)O)[C@@H]3Oc4c(O)ccc5c4[C@@]31CCN(C)[C@@H]2C5 | Active | 6.6 | 103 |  | 74% |  |  | 
20 | CO[C@@]12CC[C@H](N[C@@H](C(=O)O)C(C)C)[C@@H]3Oc4c(O)ccc5c4[C@@]31CCN(C)[C@@H]2C5 | Active | 1.1 | 119 |  |  |  |  | 

Row | Compound | Activity [1] | Ratio Ki (Rattus norvegicus) | Ratio Ki [2] | Activity ([3]; filed as partial agonist) | Activity ([3]; filed as agonist) | ED50 (Mus musculus [4]) | Activity (Mus musculus [5]) | Ki [6]
21 | CN1CC[C@]23c4c5ccc(O)c4O[C@H]2[C@@H](NCC(=O)O)CC[C@@]3(OCCCc2ccccc2)[C@H]1C5 | Active |  |  |  |  |  |  | 
22 | CO[C@@]12CC[C@@H](N[C@H](C(=O)O)C(C)C)[C@@H]3Oc4c(O)ccc5c4[C@@]31CCN(C)[C@@H]2C5 | Active | 1.2 | 100 |  | 84% |  |  | 
23 | CO[C@@]12CC[C@@H](N[C@@H](CO)C(=O)O)[C@@H]3Oc4c(O)ccc5c4[C@@]31CCN(C)[C@@H]2C5 | Active | 2.5 | 71 |  |  |  |  | 
24 | CO[C@@]12CC[C@@H](N[C@@H](CC(N)=O)C(=O)O)[C@@H]3Oc4c(O)ccc5c4[C@@]31CCN(C)[C@@H]2C5 | Active | 1.8 | 82 |  |  |  |  | 
25 | CO[C@@]12CC[C@H](N[C@@H](CC(=O)O)C(=O)O)[C@@H]3Oc4c(O)ccc5c4[C@@]31CCN(C)[C@@H]2C5 | Active | 11 | 37 |  |  |  |  | 
26 | CC[C@H](N[C@@H]1CC[C@@]2(OC)[C@H]3Cc4ccc(O)c5c4[C@@]2(CCN3C)[C@H]1O5)C(=O)O | Active | 0.7 | 110 |  | 83% |  | inactive | 
27 | CO[C@@]12CC[C@@H](N[C@H](C)C(=O)O)[C@@H]3Oc4c(O)ccc5c4[C@@]31CCN(C)[C@@H]2C5 | Active |  |  |  |  |  |  | 
28 | CC[C@H](N[C@H]1CC[C@@]2(OC)[C@H]3Cc4ccc(O)c5c4[C@@]2(CCN3C)[C@H]1O5)C(=O)O | Active |  | 189 |  |  | 0.0175 mg/kg |  | 
29 | CO[C@@]12CCC(=O)[C@@H]3Oc4c(O)ccc5c4[C@@]31CCN(C)[C@@H]2C5 | Active |  |  |  |  |  |  | 
30 | CO[C@@]12CC[C@@H](N[C@H](C(=O)O)C3CCCCC3)[C@@H]3Oc4c(O)ccc5c4[C@@]31CCN(C)[C@@H]2C5 | Active | 0.8 | 71 |  |  |  | inactive | 
31 | CO[C@@]12CC[C@H](N[C@H](C)C(=O)O)[C@@H]3Oc4c(O)ccc5c4[C@@]31CCN(C)[C@@H]2C5 | Active |  |  |  |  |  |  | 
32 | CO[C@@]12CC[C@H](N[C@@H](C)C(=O)O)[C@@H]3Oc4c(O)ccc5c4[C@@]31CCN(C)[C@@H]2C5 | Active |  |  |  |  | 0.016 mg/kg |  | 142 nM
33 | CO[C@@]12CC[C@@H](N[C@@H](Cc3ccc(O)cc3)C(=O)O)[C@@H]3Oc4c(O)ccc5c4[C@@]31CCN(C)[C@@H]2C5 | Active | 1.2 | 58 |  |  |  |  | 
34 | CO[C@@]12CC[C@@H](N[C@@H](C(=O)O)C(C)C)[C@@H]3Oc4c(O)ccc5c4[C@@]31CCN(C)[C@@H]2C5 | Active | 1.6 | 156 |  |  | 0.014 mg/kg |  | 
35 | CO[C@@]12CC[C@H](N[C@H](C(=O)O)C3CCCCC3)[C@@H]3Oc4c(O)ccc5c4[C@@]31CCN(C)[C@@H]2C5 | Active | 12 | 144 |  |  |  |  | 
36 | CO[C@@]12CC[C@@H](NCCCC(=O)O)[C@@H]3Oc4c(O)ccc5c4[C@@]31CCN(C)[C@@H]2C5 | Active | 4.7 |  |  |  |  |  | 
37 | CN1CC[C@]23c4c5ccc(O)c4O[C@H]2[C@@H](O)C=C[C@H]3[C@H]1C5 [MORPHINE] |  |  |  |  |  | 0.437 mg/kg |  | 
38 | CO[C@@]12CC[C@H](N[C@@H](Cc3ccc(O)cc3)C(=O)O)[C@@H]3Oc4c(O)ccc5c4[C@@]31CCN(C)[C@@H]2C5 | Active | 2.6 | 48 |  |  | 0.0146 mg/kg |  | 
39 | CO[C@@]12CC[C@H](N[C@@H](CO)C(=O)O)[C@@H]3Oc4c(O)ccc5c4[C@@]31CCN(C)[C@@H]2C5 | Active | 2.4 | 89 |  |  |  |  | 
